From ChEMBL document CHEMBL1141207, “Novel cell-penetrating alpha-keto-amide calpain inhibitors as potential treatment for muscular dystrophy” (Bioorg Med Chem Lett, 2005)

What was measured:
[1] = biological target: T1, Calpain-1 catalytic subunit (Sus scrofa, UniProt P35750); assay: Inhibitory activity against porcine calpain I using Suc-Leu-Tyr-AMC fluorogenic substrate
T1 sequence (P35750 whole entry): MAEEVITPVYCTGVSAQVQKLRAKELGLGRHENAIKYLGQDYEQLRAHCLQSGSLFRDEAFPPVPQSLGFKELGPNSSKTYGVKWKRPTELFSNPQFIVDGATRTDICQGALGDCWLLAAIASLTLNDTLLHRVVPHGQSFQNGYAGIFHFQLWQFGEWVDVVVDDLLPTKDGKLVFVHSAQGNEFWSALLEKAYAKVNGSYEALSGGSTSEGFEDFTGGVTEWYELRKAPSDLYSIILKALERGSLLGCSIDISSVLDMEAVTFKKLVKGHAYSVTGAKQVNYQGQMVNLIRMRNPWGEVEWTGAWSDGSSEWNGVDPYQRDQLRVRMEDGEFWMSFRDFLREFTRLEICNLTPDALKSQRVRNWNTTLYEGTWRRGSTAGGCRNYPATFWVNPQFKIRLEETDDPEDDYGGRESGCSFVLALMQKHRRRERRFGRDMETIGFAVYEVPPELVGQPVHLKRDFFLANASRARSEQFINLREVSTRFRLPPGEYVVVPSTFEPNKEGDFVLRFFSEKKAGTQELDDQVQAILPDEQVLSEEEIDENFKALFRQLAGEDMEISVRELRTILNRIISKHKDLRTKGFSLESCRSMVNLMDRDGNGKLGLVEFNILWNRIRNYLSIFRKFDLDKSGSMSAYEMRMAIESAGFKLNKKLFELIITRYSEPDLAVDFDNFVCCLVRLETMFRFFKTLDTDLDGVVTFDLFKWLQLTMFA
How it was run: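 Purified porcine calpain I, cell-free; hydrolysis of fluorogenic Suc-Leu-Tyr-AMC followed as fluorescence increase over 30 min (ex 360 nm, em 440 nm); IC50 values are means of triplicates.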

[2] = Inhibition of calpain I in C2C12 myoblasts loaded with Suc-Leu-Tyr-AMC; assay type: functional, Mus musculus
How it was run: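 Cultured C2C12 myoblasts loaded with fluorogenic Suc-Leu-Tyr-AMC before the experiment; cellular calpain activated with Ca2+-ionophore Br-A-23187, then substrate hydrolysis by cellular calpain measured by fluorescence; IC50 values are means of triplicates.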

| IC50 [1] [µM] | IC50 [2] [µM] | Compound |
| --- | --- | --- |
| 0.08 | 3.5 | CCNC(=O)C(=O)[C@H](Cc1ccccc1)NC(=O)[C@@H](NC(=O)CCCCC1CCSS1)C(C)C (some centres not stated) |
| 0.4 | 1.8 | CCNC(=O)C(=O)[C@H](Cc1ccc(C(C)(C)C)cc1)NC(=O)[C@@H](NC(=O)CCCCC1CCSS1)C(C)C (some centres not stated) |
| 0.18 | 9 | CCNC(=O)C(=O)[C@H](Cc1ccc(Br)cc1)NC(=O)[C@@H](NC(=O)CCCCC1CCSS1)C(C)CC (some centres not stated) |
| > 1 | – | CCCCCCCCCCCC(=O)N[C@H](C(=O)N[C@@H](Cc1ccc(Cl)cc1)C(=O)C(=O)NCC)C(C)C |
| 0.23 | 0.8 | CC(C)C[C@H](NC(=O)CCCCC1CCSS1)C(=O)NC(Cc1ccc(Br)cc1)C(=O)C(=O)NCCc1ccccn1 (some centres not stated) |
| 0.12 | 5 | CCNC(=O)C(=O)[C@H](Cc1ccc(C#N)cc1)NC(=O)[C@@H](NC(=O)CCCCC1CCSS1)C(C)C (some centres not stated) |
| > 1 | – | CCNC(=O)C(=O)[C@H](Cc1ccc(Cl)cc1)NC(=O)[C@@H](NC(=O)CCCCC1CCSS1)C(C)(C)C (some centres not stated) |
| 0.1 | 6 | CCNC(=O)C(=O)[C@H](Cc1cccs1)NC(=O)[C@@H](NC(=O)CCCCC1CCSS1)C(C)C (some centres not stated) |
| 0.02 | 0.25 | CC(C)C[C@H](NC(=O)CCCCC1CCSS1)C(=O)NC(Cc1ccc(Br)cc1)C(=O)C(N)=O (some centres not stated) |
| 0.1 | 40 | CCNC(=O)C(=O)[C@H](Cc1ccc(Cl)cc1Cl)NC(=O)[C@@H](NC(=O)CCCCC1CCSS1)C(C)C (some centres not stated) |
| > 1 | – | CC(C)C[C@H](NC(=O)CCCCC1CCSS1)C(=O)NC(Cc1ccc(Br)cc1)C(=O)C(=O)NC(C)(C)C (some centres not stated) |
| > 1 | – | CC(C)C[C@H](NC(=O)CCCCC1CCSS1)C(=O)NC(Cc1ccc(Br)cc1)C(=O)C(=O)N1CCOCC1 (some centres not stated) |
| > 1 | > 10 | CCNC(=O)C(=O)[C@H](CCc1ccccc1)NC(=O)[C@@H](NC(=O)CCCCC1CCSS1)C(C)C (some centres not stated) |
| 0.4 | 2 | CCNC(=O)C(=O)[C@@H](NC(=O)[C@@H](NC(=O)CCCCC1CCSS1)C(C)C)c1ccccc1 (some centres not stated) |
| 0.1 | 15 | CCNC(=O)C(=O)[C@H](Cc1cccc(C(F)(F)F)c1)NC(=O)[C@@H](NC(=O)CCCCC1CCSS1)C(C)C (some centres not stated) |
| 0.15 | 25 | CCCCc1ccc(C(=O)N[C@H](C(=O)N[C@@H](Cc2ccc(Cl)cc2)C(=O)C(=O)NCC)C(C)C)cc1 |
| 0.1 | 3.2 | CCNC(=O)C(=O)[C@H](Cc1ccc(Cl)cc1)NC(=O)[C@@H](NC(=O)CCC1CCCS1)C(C)C (some centres not stated) |
| 0.05 | 5 | CC(C)C[C@H](NC(=O)CCCCC1CCSS1)C(=O)NC(Cc1ccc(Br)cc1)C(=O)C(=O)O (some centres not stated) |
| 0.1 | 3.5 | CCNC(=O)C(=O)[C@H](Cc1ccc(Cl)cc1)NC(=O)[C@H](CC(C)(C)C)NC(=O)CCCCC1CCSS1 (some centres not stated) |
| 0.1 | 0.7 | CCNC(=O)C(=O)[C@H](Cc1ccc(F)c(F)c1)NC(=O)[C@@H](NC(=O)CCCCC1CCSS1)C(C)C (some centres not stated) |
| > 1 | – | CCNC(=O)C(=O)[C@H](Cc1ccc(Br)cc1)NC(=O)[C@@H](NC(=O)CCCCC1CCSS1)C1CCCCC1 (some centres not stated) |
| 0.25 | 3 | CCNC(=O)C(=O)[C@H](CC1CCCCC1)NC(=O)[C@@H](NC(=O)CCCCC1CCSS1)C(C)C (some centres not stated) |

| IC50 [1] [µM] | IC50 [2] [µM] | Compound |
| --- | --- | --- |
| 0.15 | 2.5 | CCNC(=O)C(=O)[C@H](Cc1ccc(O)cc1)NC(=O)[C@@H](NC(=O)CCCCC1CCSS1)C(C)C (some centres not stated) |
| 0.08 | 10 | CCNC(=O)C(=O)[C@H](Cc1ccc(Cl)c(Cl)c1)NC(=O)[C@@H](NC(=O)CCCCC1CCSS1)C(C)C (some centres not stated) |
| 0.024 | 0.4 | CCNC(=O)C(=O)[C@H](Cc1ccc(Br)cc1)NC(=O)[C@H](CC(C)C)NC(=O)CCCCC1CCSS1 (some centres not stated) |
| 0.07 | 0.28 | CC(C)C[C@H](NC(=O)CCCCC1CCSS1)C(=O)NC(Cc1ccc(Br)cc1)C(=O)C(=O)NC1CCCCC1 (some centres not stated) |
| > 1 | – | CCNC(=O)C(=O)[C@@H](NC(=O)[C@@H](NC(=O)CCCCC1CCSS1)C(C)C)C(c1ccccc1)c1ccccc1 (some centres not stated) |
| > 10 | 4.5 | CCOC(=O)C(=O)C(Cc1ccc(Br)cc1)NC(=O)[C@H](CC(C)C)NC(=O)CCCCC1CCSS1 (some centres not stated) |
| 0.06 | 1.5 | CCNC(=O)C(=O)[C@H](Cc1ccc(Cl)cc1)NC(=O)[C@@H](NC(=O)CCCCc1ccccc1)C(C)C |
| 0.1 | 0.4 | CCNC(=O)C(=O)[C@H](Cc1ccc(Cl)cc1)NC(=O)[C@@H](NC(=O)CCCCC1CCCS1)C(C)C (some centres not stated) |
| 0.12 | 1 | CC(C)C[C@H](NC(=O)CCCCC1CCSS1)C(=O)NC(Cc1ccc(Br)cc1)C(=O)C(=O)NCCCN1CCOCC1 (some centres not stated) |
| 0.08 | 6 | CCNC(=O)C(=O)[C@H](Cc1ccc(Cl)cc1)NC(=O)[C@@H](NC(=O)CCCCC1CCS[S+]1[O-])C(C)C (some centres not stated) |
| 0.07 | 0.35 | CCNC(=O)C(=O)[C@H](Cc1ccc(C)cc1)NC(=O)[C@@H](NC(=O)CCCCC1CCSS1)C(C)C (some centres not stated) |
| 0.1 | 2.5 | CCNC(=O)C(=O)[C@H](Cc1ccc(F)cc1)NC(=O)[C@@H](NC(=O)CCCCC1CCSS1)C(C)C (some centres not stated) |
| 0.12 | 0.22 | CCNC(=O)C(=O)[C@H](Cc1ccc(OC)cc1)NC(=O)[C@@H](NC(=O)CCCCC1CCSS1)C(C)C (some centres not stated) |
| 0.5 | 0.25 | CCNC(=O)C(=O)[C@H](CC(C)C)NC(=O)[C@@H](NC(=O)CCCCC1CCSS1)C(C)C (some centres not stated) |
| 0.04 | 30 | CCNC(=O)C(=O)[C@H](Cc1ccc(Cl)cc1)NC(=O)[C@@H](NC(=O)CCNC(=O)CCCCC1CCSS1)C(C)C (some centres not stated) |
| 0.2 | 1.1 | CCNC(=O)C(=O)[C@H](Cc1ccc(C(F)(F)F)cc1)NC(=O)[C@@H](NC(=O)CCCCC1CCSS1)C(C)C (some centres not stated) |
| 0.1 | 20 | CCNC(=O)C(=O)[C@H](Cc1ccc(Cl)cc1)NC(=O)[C@@H](NC(=O)CCCCNC(=O)CCCCC1CCSS1)C(C)C (some centres not stated) |
| 0.1 | 5 | CCNC(=O)C(=O)[C@H](Cc1ccc(Cl)cc1)NC(=O)[C@@H](NC(=O)CCCC[C@@H]1SC[C@@H]2NC(=O)N[C@@H]21)C(C)C |
| 0.12 | 2 | CCNC(=O)C(=O)[C@H](Cc1ccc(Cl)cc1)NC(=O)[C@@H](NC(=O)CCCC1CCCS1)C(C)C (some centres not stated) |
| 0.09 | 15 | CCNC(=O)C(=O)[C@H](Cc1ccc(Cl)cc1)NC(=O)[C@@H](NC(=O)OCc1ccccc1)C(C)C |
| 0.03 | 1 | CCNC(=O)C(=O)[C@H](Cc1ccc(Cl)cc1)NC(=O)[C@@H](NC(=O)CNC(=O)CCCCC1CCSS1)C(C)C (some centres not stated) |
| 0.039 | 0.4 | CCNC(=O)C(=O)[C@@H](Cc1ccc(Br)cc1)NC(=O)[C@H](CC(C)C)NC(=O)CCCCC1CCSS1 (some centres not stated) |
